A selection: hits, their analogues and other compounds. The true share with any hit is near 2.1%.
DNMT1 block: human DNMT1 methyltransferase inhibitors, primary screen, biochemical, molecular beacon, fluorescence, HinP1I cleavage, uHTS. DNA (cytosine-5)-methyltransferase 1 (Homo sapiens), P26358. inhibition (reported as % activation of signal), % at 10 µM. hit rate 0.83% among 360,000. AID 588458, 2011; in the data active = inhibition above about 50%
STEP block: STEP phosphatase inhibitors, primary screen, biochemical, fluorescence intensity, uHTS; recombinant STEP, OMFP fluorogenic substrate; inhibition, % at 20 µM; hit rate 0.25% among 360,000; AID 588621, 2011;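 active = inhibition at 20 µM, scaled per plate between control wells, above about 37%, limit read from the data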;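 also: 0% = DMSO with enzyme and substrate and 100% = substrate only without enzyme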
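System: isolated STEP enzyme; schedule: 20 min enzyme reaction at room temperature, protected from light; medium: Bis-Tris buffer pH 6.0, 2.5 mM DTT, 0.005% Tween 20; signal: fluorescence, 480/540 nm; dosing: single compound dose of 20 µM, 1% DMSO final; also added: OMFP substrate, 25 µM final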
SUMO1 PPI mod: modulators of SUMO1 protein-protein interactions, primary screen, biochemical, uHTS. Small ubiquitin-related modifier 1 (Homo sapiens), P63165. SUMO1 binding to a labelled peptide, TR-FRET, 1 h. inhibition, % at 20 µM. hit rate 0.33% among 360,000. AID 602429, 2012; in the data active = inhibition above about 37%
Target sequence (P63165 whole entry, looked up): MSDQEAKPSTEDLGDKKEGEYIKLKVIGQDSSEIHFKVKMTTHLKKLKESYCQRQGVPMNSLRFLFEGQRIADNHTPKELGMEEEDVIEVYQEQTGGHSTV
Scp-1 inhibitor: Scp-1 phosphatase inhibitors, primary screen, biochemical, colorimetric, uHTS; Recombinant Scp1, phosphopeptide, malachite green phosphate absorbance; inhibition, % at 20 µM; hit rate 0.88% among 340,000;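 active = inhibition above about 50% at 20 µM, limit read from the data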;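 also: plate controls were DMSO wells with enzyme for no effect and wells lacking enzyme for full effect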
Target sequence (Q9GZU7 76-261 limits assumed): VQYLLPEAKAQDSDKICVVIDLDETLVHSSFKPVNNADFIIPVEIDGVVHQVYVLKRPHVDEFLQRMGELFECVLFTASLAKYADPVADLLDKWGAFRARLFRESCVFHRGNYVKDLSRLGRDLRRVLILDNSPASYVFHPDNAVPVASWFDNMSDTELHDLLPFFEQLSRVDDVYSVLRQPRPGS
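Material: truncated SCP-1 phosphatase (76-261aa) / Buffer or medium: 50 mM Tris acetate pH 5.5, 0.005% Tween-20, 10 mM MgCl2 / Compound dosing: one concentration, 20 µM, with 1.0% DMSO / Incubation: 45 min room-temperature reaction, 5 min colour, 30 min stabiliser / Detection: colorimetric free-phosphate detection, absorbance 630 nm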
GRK2 aptamer HTS: compounds blocking aptamer binding on GRK2 – biochemical, human GRK2, bead flow cytometry, HTS, primary screen. Beta-adrenergic receptor kinase 1 (Homo sapiens), P25098. FAM-aptamer displacement from GRK2. inhibition of aptamer binding, % at 10 µM. hit rate 0.59% among 330,000;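 active = inhibition of aptamer binding above 40%, roughly 3 SD of noise, on plates passing a quality check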;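 also: median bead fluorescence of bound FAM aptamer so fluorescent compounds give negative values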
LMPTP block: LMPTP phosphatase inhibitors, primary screen, biochemical, fluorescence intensity, uHTS; Low molecular weight phosphotyrosine protein phosphatase (Homo sapiens), P24666; recombinant LMPTP-A, OMFP fluorogenic substrate; inhibition, % at 20 µM; hit rate 0.22% among 360,000;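 active = compounds that cut the enzyme signal by at least half of the control window in the single-dose screen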;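 also: plate controls were DMSO wells with enzyme plus substrate for no effect and substrate without enzyme for full effect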
Target sequence (P24666 whole entry, looked up): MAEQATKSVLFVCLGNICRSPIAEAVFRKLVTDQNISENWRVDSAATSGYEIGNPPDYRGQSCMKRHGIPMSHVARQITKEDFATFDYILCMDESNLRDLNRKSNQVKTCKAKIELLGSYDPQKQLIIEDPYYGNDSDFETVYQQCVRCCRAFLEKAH
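Assay system: LMPTP-A phosphatase enzyme | Input: 0.625 nM enzyme | Also added: Fluorogenic phosphatase substrate OMFP at 400 µM final | Compound dosing: One test concentration per compound, 20 µM, with 3% DMSO overall | Schedule: 50 min enzyme reaction at room temperature, protected from light | Signal: Fluorescence intensity | Benchmarks: no-enzyme and uninhibited controls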
GRK2 inh confirm: GRK2 aptamer-displacing inhibitors, retest, confirmation, biochemical, cherry pick 1, bead flow cytometry. shares compounds with GRK2 aptamer HTS. bead-bound GRK2, FAM-aptamer displacement. aptamer displacement, % at 10 µM. hit rate 4% among 2,000. AID 504451, 2011;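 active = aptamer displacement above 40%, near three times the noise of non-fluorescent compounds, on plates passing quality checks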;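 also: negative values mostly reflect intrinsic compound fluorescence rather than true enhancement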
Aptamer quench 1: counter-screen for GRK2 aptamer inhibitors: fluorescent aptamer quenchers | AID 504521 | Fluorescent RNA aptamer beads, quenching, flow cytometry; stronger effect = higher value | fluorescence change (kMESF span), kMESF (concentration not given with the values) | shares compounds with GRK2 aptamer HTS | 110 tested, under 10 active;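 active = compounds whose bead fluorescence drops by more than 37 kMESF across the dose range, marking them as dye quenchers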
Aptamer quench SP: counter-screen for GRK2 aptamer inhibitors: fluorescent aptamer quenchers | shares compounds with GRK2 aptamer HTS | Carboxyfluorescein RNA aptamer on beads, flow cytometry quenching; stronger effect = lower value | fluorescence response (% of DMSO), % at 10 µM | 2,000 tested, under 10 active | AID 504580;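 active = compounds that quench the bead-bound fluorescent RNA probe, cutting fluorescence to under half of the solvent control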;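 also: counterscreen run without GRK2 so only probe quenching by compound is measured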
Active calls of the source: *; . = no result given; ! = not confirmed by another sample.

SMILES | DNMT1 block | STEP block | SUMO1 PPI mod | Scp-1 inhibitor | GRK2 aptamer HTS | LMPTP block | GRK2 inh confirm | Aptamer quench SP | others
CNCC(=O)c1ccc(O)c(O)c1 | 2.4 | 2.2 | 2.9 | . | . | 55.7* | . | .
C[C@]12CCC3C(CC[C@H]4C[C@@H](O)CC[C@]34C)C1C[C@H](Br)[C@@H]2O (some centres not stated) | -0.7 | -2.0 | 6.0 | . | 0.0 | -1.8 | . | .
CCC(C)N1Cc2ccccc2C1=N (configuration not stated) | 4.3 | -1.1 | -3.4 | 4.5 | 3.0 | -0.2 | . | .
CN1CCc2cc3c(c4c2C1Cc1ccccc1-4)OCO3 (configuration not stated) | 59.2* | 2.2 | -9.7 | 5.5 | 5.0 | 8.9 | . | .
c1ccc(N2[C@@H]3CC[C@H]2c2ccncc2C3)cc1 | . | . | -0.4 | . | . | 0.6 | . | .
CN(C)[C@@H]1C(=O)C(C(N)=O)=C(O)[C@@]2(O)C(=O)C3=C(O)c4c(O)cccc4[C@@](C)(O)C3[C@H](O)C12 (some centres not stated) | 89.1*! | 18.5 | 58.7*! | 35.1 | 0.0 | 64.0* | . | .
COc1ccc(C(=O)C23CN4CN(CN(C4)C2)C3)cc1 | 1.5 | -1.6 | 0.0 | -3.5 | 43.0* | 0.5 | -8.7 | 99.8
CCN(CC)P(=O)(/C=C(\Cl)c1ccccc1)/C=C(\Cl)c1ccccc1 | -1.9 | -3.6 | 4.9 | -6.0 | 0.0 | -0.2 | . | .
Cn1ncnc2c(=O)n(C)c(=O)nc1-2 | 108.8* | 85.4* | 29.2 | -7.7 | 61.0* | 75.4* | 72.6* | 86.6 | Aptamer quench 1=-1.8
Cc1ccc2c(c1)C1CN(C)CCC1N2C(=O)Cc1cccs1 (configuration not stated) | -3.8 | -1.7 | 1.8 | -5.2 | 6.0 | -0.3 | . | .
Cc1ccc2c(c1)C1CN(C)CCC1N2C(=O)COc1ccc(S(=O)(=O)N2CCOCC2)cc1 (configuration not stated) | -4.6 | 5.5 | -2.7 | -4.6 | 0.0 | 0.4 | -2.6 | 102.3
O=C(O)Cn1cc(/C=C2\C(=O)NC(=O)N(Cc3ccco3)C2=O)c2ccccc21 | 89.6* | 7.2 | 27.4 | 53.1* | 34.0 | 4.6 | . | .
CC(C(N)=O)N1CC(c2ccccc2)CC1=O (configuration not stated) | 1.9 | -0.7 | -0.8 | 2.6 | 3.0 | -3.2 | . | .
CN(C)[C@@H]1C(=O)C(C(N)=O)=C(O)[C@@]2(O)C(=O)C3=C(O)c4c(O)cccc4[C@@](C)(O)[C@H]3C[C@@H]12 | . | . | . | . | 42.0* | . | . | .
O=C(N/N=C/c1c(O)n(CCc2ccccc2)c(=O)[nH]c1=O)c1ccccc1 | 0.9 | 2.7 | -5.4 | -14.1 | 0.0 | -1.0 | . | .
CCc1nc2ccc(N3CCN(C)CC3)cc2nc1CC | -1.5 | 0.6 | 6.8 | 4.0 | 100.0* | -2.2 | -2.8 | 99.1
CCOC(=O)C1=CC(=C2C(=O)N(CC)C(=S)N(CC)C2=O)c2ccccc2O1 | . | . | . | -8.7 | 4.0 | . | . | .
CN(C)C1C(=O)C(C(N)=O)=C(O)C2(O)C(=O)C3=C(O)c4c(O)cccc4C(C)(O)C3CC12 (configuration not stated) | 18.9 | -0.2 | 6.1 | 7.6 | 0.0 | 7.0 | . | .
Cc1ccc(N2C(=O)NC(=O)/C(=C/C=C/c3ccco3)C2=O)cc1 | 30.0 | -0.6 | 5.9 | 6.2 | 3.0 | -0.1 | . | .
CCC1(CC)C(=O)NC(=O)N(CCc2ccccn2)C1=O | 0.0 | -0.5 | 0.2 | -12.4 | . | -0.5 | . | .
CCOc1cc(C(=O)N2CCC3(CC2)OCCO3)cc(OCC)c1OCC | -0.1 | -3.6 | -0.7 | -2.7 | 62.0* | -0.6 | -1.5 | 104.8
O=C(c1ccc(Br)cc1)C12CN3CN(CN(C3)C1)C2 | -7.5 | 0.4 | -4.1 | -0.7 | 0.0 | -1.3 | . | .
COc1cc(C(CN)CC(=O)O)ccc1O (configuration not stated) | 1.3 | 3.0 | 0.0 | -1.7 | 0.0 | -2.1 | . | .
Nc1ccc2ccc3cccc[n+]3c2c1 | 108.5* | -34.9 | -13.8 | 0.5 | 52.0* | 38.9 | 5.7 | 44.3*
CC(C(N)=O)N1CC(c2ccc(Cl)cc2)CC1=O (configuration not stated) | 1.2 | 2.9 | 0.6 | -3.0 | 50.0* | -0.4 | 0.9 | 97.7
SMILES | DNMT1 block | STEP block | SUMO1 PPI mod | Scp-1 inhibitor | GRK2 aptamer HTS | LMPTP block | GRK2 inh confirm | Aptamer quench SP | others
COc1cc(/C=C/c2nc3ccccc3c(=O)n2-c2ccccc2O)ccc1O | -2.9 | -1.7 | -12.4 | -12.3 | 48.0* | 1.4 | -41.9 | 106.2
CCOc1ccc(N=Cc2c(O)n(CCc3ccc(OC)c(OC)c3)c(=O)[nH]c2=O)cc1 | -37.7 | -3.2 | -5.2 | -10.8 | 100.0* | -2.6 | -4.8 | 97.0
CN1C2CCC1/C(=C/c1ccccn1)C(=O)/C2=C\c1ccccn1 | 4.0 | -0.2 | 7.0 | -2.1 | 92.0* | -0.9 | 2.1 | 109.7
O=c1[nH]c(=O)n(-c2cccc3ccccc23)c(O)c1/C=N/N1CCCCC1c1cccnc1 (configuration not stated) | -0.6 | 0.8 | -1.1 | -1.8 | 2.0 | -1.4 | . | .
O=C1NC(=S)NC(=O)C1=Cc1ccc(Br)s1 | 56.9* | 19.6 | 17.0 | 84.3* | 2.0 | 10.1 | . | .
Cc1ccc2c(c1)C1CN(C)CCC1N2C(=O)/C=C/c1ccc2c(c1)OCO2 (configuration not stated) | -1.4 | 1.8 | -12.0 | -6.7 | 64.0* | -0.5 | -6.7 | 96.9

Screening results deposited in PubChem by several laboratories.
